# Results taken from ChEMBL document CHEMBL1240456, “Synthesis and antimicrobial activity of some new thiazole, thiophene and pyrazole derivatives containing benzothiazole moiety” (2010).
# Tests used:
# Type in all cases: functional
# Pseudomonas [1] = assay: Antimicrobial activity against Pseudomonas phaseolicola GSPB 2828 after 24 hrs by agar diffusion assay
# Summary of the method: (§1)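 Filter-paper disks (5 mm) loaded with test solution at 1 mg/mL in DMF, placed on agar seeded with the bacterium, in triplicate. DMF alone served as control. Plates incubated at 37 °C for 24 h. Read-out is the mean diameter of the inhibition zone in mm.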
# Fusarium oxysporum [2] = assay: Antimicrobial activity against Fusarium oxysporum after 48 hrs by agar diffusion assay
# Fusarium oxysporum [3] = assay: Antimicrobial activity against Fusarium oxysporum after 48 hrs by microdilution assay
# Summary of the method: (§2)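 Broth microdilution in Sabouraud liquid medium, run only for compounds giving zones >12 mm. Stock at 1000 µg/mL in DMF, then twofold dilutions of 500 down to 3.125 µg/mL. Wells inoculated with 10^6 CFU/mL.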
# Aspergillus fumigatus [4] = assay: Antimicrobial activity against Aspergillus fumigatus after 48 hrs by microdilution assay; summary of the method: as §2
# Pseudomonas fluorescens [5] = assay: Antimicrobial activity against Pseudomonas fluorescens S 97 after 24 hrs by agar diffusion assay; summary of the method: as §1
# Aspergillus fumigatus [6] = assay: Antimicrobial activity against Aspergillus fumigatus after 48 hrs by agar diffusion assay
# Streptococcus pyogenes [7] = assay: Antimicrobial activity against Streptococcus pyogenes ATCC 19615 after 24 hrs by agar diffusion assay; summary of the method: as §1
# Staphylococcus aureus [8] = assay: Antimicrobial activity against Staphylococcus aureus ATCC 25923 after 24 hrs by agar diffusion assay; summary of the method: as §1
# Pseudomonas [9] = assay: Antimicrobial activity against Pseudomonas phaseolicola GSPB 2828 after 24 hrs by microdilution assay; conditions: GSPB 2828, 24 h
# Summary of the method: (§3)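 Broth microdilution in Müller-Hinton broth, run only for compounds giving zones >12 mm. Stock at 1000 µg/mL in DMF, then twofold dilutions of 500 down to 3.125 µg/mL. Wells inoculated with 10^6 CFU/mL.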
# Staphylococcus aureus [10] = assay: Antimicrobial activity against Staphylococcus aureus ATCC 25923 after 24 hrs by microdilution assay; conditions: ATCC 25923, 24 h; summary of the method: as §3
# Streptococcus pyogenes [11] = assay: Antimicrobial activity against Streptococcus pyogenes ATCC 19615 after 24 hrs by microdilution assay; conditions: ATCC 19615, 24 h; summary of the method: as §3
# Pseudomonas fluorescens [12] = assay: Antimicrobial activity against Pseudomonas fluorescens S 97 after 24 hrs by microdilution assay; conditions: S 97, 24 h; summary of the method: as §3
Structure (SMILES),inhibition zone (IZ) (Pseudomonas [1]),inhibition zone (IZ) (Fusarium oxysporum [2]),MIC (Fusarium oxysporum [3]),MIC (Aspergillus fumigatus [4]),inhibition zone (IZ) (Pseudomonas fluorescens [5]),inhibition zone (IZ) (Aspergillus fumigatus [6]),inhibition zone (IZ) (Streptococcus pyogenes [7]),inhibition zone (IZ) (Staphylococcus aureus [8]),MIC (Pseudomonas [9]),MIC (Staphylococcus aureus [10]),MIC (Streptococcus pyogenes [11]),MIC (Pseudomonas fluorescens [12])
O=C1CSC(CC(=O)Nc2nc3ccccc3s2)=N1,14 mm,16 mm,100 µg/mL,50 µg/mL,37 mm,20 mm,25 mm,26 mm,100 µg/mL,25 µg/mL,25 µg/mL,6.25 µg/mL
O=C(Nc1nc2ccccc2s1)c1c(Nc2ccccc2)n[nH]c1/N=C\c1cn(-c2ccccc2)nc1-c1ccccc1,15 mm,26 mm,25 µg/mL,100 µg/mL,19 mm,14 mm,37 mm,44 mm,100 µg/mL,3.12 µg/mL,6.25 µg/mL,50 µg/mL
N#C/C(C(=O)Nc1nc2ccccc2s1)=C1/SC=C(c2ccccc2)N1c1ccccc1,14 mm,15 mm,100 µg/mL,6.25 µg/mL,19 mm,38 mm,15 mm,19 mm,100 µg/mL,50 µg/mL,100 µg/mL,50 µg/mL
N#C/C(C(=O)Nc1nc2ccccc2s1)=C1\SCC(=O)N1c1ccccc1,15 mm,14 mm,100 µg/mL,50 µg/mL,17 mm,19 mm,14 mm,15 mm,100 µg/mL,100 µg/mL,100 µg/mL,100 µg/mL
Nc1c(C(=O)Nc2nc3ccccc3s2)sc(=S)n1-c1ccccc1,20 mm,31 mm,12.5 µg/mL,100 µg/mL,16 mm,16 mm,14 mm,32 mm,50 µg/mL,12.5 µg/mL,100 µg/mL,100 µg/mL
Nc1sc2c(c1C(=O)Nc1nc3ccccc3s1)CCCC2,14 mm,15 mm,100 µg/mL,50 µg/mL,16 mm,19 mm,38 mm,38 mm,100 µg/mL,6.25 µg/mL,6.25 µg/mL,100 µg/mL
Nc1c(C(=O)c2ccccc2)sc(Nc2ccccc2)c1C(=O)Nc1nc2ccccc2s1,19 mm,14 mm,100 µg/mL,,20 mm,,37 mm,38 mm,50 µg/mL,6.25 µg/mL,6.25 µg/mL,50 µg/mL
CCOC(=O)c1sc(Nc2ccccc2)c(C(=O)Nc2nc3ccccc3s2)c1N,19 mm,14 mm,100 µg/mL,12.5 µg/mL,,31 mm,38 mm,43 mm,50 µg/mL,3.12 µg/mL,6.25 µg/mL,
Nc1[nH]nc(-c2cn(-c3ccccc3)nc2-c2ccccc2)c1C(=O)Nc1nc2ccccc2s1,14 mm,19 mm,50 µg/mL,,20 mm,,38 mm,32 mm,100 µg/mL,12.5 µg/mL,6.25 µg/mL,50 µg/mL
Cc1cc(C)c2c(n1)[nH]n1c(=N)c(C(=O)Nc3nc4ccccc4s3)nnc21,15 mm,26 mm,25 µg/mL,50 µg/mL,32 mm,19 mm,15 mm,14 mm,100 µg/mL,100 µg/mL,100 µg/mL,12.5 µg/mL
Cc1cc(O)n2nc(Nc3ccccc3)c(C(=O)Nc3nc4ccccc4s3)c2n1,26 mm,15 mm,100 µg/mL,100 µg/mL,19 mm,14 mm,37 mm,25 mm,25 µg/mL,25 µg/mL,6.25 µg/mL,50 µg/mL
O=C(Nc1nc2ccccc2s1)c1c(Nc2ccccc2)nn2c(-c3cccs3)ccnc12,15 mm,37 mm,6.25 µg/mL,25 µg/mL,18 mm,26 mm,15 mm,14 mm,100 µg/mL,100 µg/mL,100 µg/mL,50 µg/mL
O=c1c2c(Nc3ccccc3)n[nH]c2ncn1-c1nc2ccccc2s1,38 mm,19 mm,50 µg/mL,100 µg/mL,15 mm,15 mm,15 mm,15 mm,6.25 µg/mL,100 µg/mL,100 µg/mL,100 µg/mL
CC(=O)OCC1=C(C(=O)O)N2C(=O)[C@@H](NC(=O)Cc3cccs3)[C@H]2SC1 [CEPHALOTHIN],38 mm,,,,37 mm,,37 mm,36 mm,6.25 µg/mL,6.25 µg/mL,6.25 µg/mL,6.25 µg/mL
O=C(N[C@H](CO)[C@H](O)c1ccc([N+](=O)[O-])cc1)C(Cl)Cl [CHLORAMPHENICOL],37 mm,,,,38 mm,,44 mm,42 mm,6.25 µg/mL,3.12 µg/mL,3.12 µg/mL,6.25 µg/mL
C[C@@H]1C[C@@H]([C@H](O)CC2CC(=O)NC(=O)C2)C(=O)[C@@H](C)C1 [CYCLOHEXIMIDE],,43 mm,3.12 µg/mL,3.12 µg/mL,,42 mm,,,,,,
